{
  "source": "ChEMBL document CHEMBL1130011",
  "about": "“Chemical and biological studies on a series of novel (trans-(1R,2R)-, trans-(1S,2S)-, and cis-1,2-diaminocyclohexane)platinum(IV) carboxylate complexes” (J Med Chem, 1997)",
  "format_in_all_cases": "functional, organism-based",
  "key": {"[1]": {"test_system": "Mus musculus", "test": "Antitumor activity against L1210/0 leukemia cells in mice at the optimal dose of 75 mg/kg/injection (median survival time of [treated mice/control mice])", "procedure,_shortened": "(§1)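 Male B6D2F1 (C57BL/6 × DBA/2) mice were inoculated ip with 1 × 10^5 leukemia cells on day 0. Drug was given ip on days 1, 5 and 9, prepared in water or 0.9% NaCl and administered immediately, over a dose range of 0.5–200 mg/kg/injection. Animals were monitored daily. %T/C = median survival of treated × 100/median survival of controls. Cures were mice alive at day 60.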"}, "[2]": {"test_system": "Mus musculus", "test": "Antitumor activity against L1210/cisplatin leukemia cells in mice at the optimal dose of 75 mg/kg/injection (median survival time of [treated mice/control mice])", "procedure,_shortened": "as §1"}, "[3]": {"test_system": "Mus musculus", "test": "Antitumor activity against L1210/0 leukemia cells in mice at the optimal dose of 5 mg/kg/injection (median survival time of [treated mice/control mice])", "procedure,_shortened": "as §1"}, "[4]": {"test_system": "Mus musculus", "test": "Antitumor activity against L1210/cisplatin leukemia cells in mice at the optimal dose of 5 mg/kg/injection (median survival time of [treated mice/control mice])", "procedure,_shortened": "as §1"}, "[5]": {"test_system": "Mus musculus", "test": "Antitumor activity against M5076 reticulosarcoma grown subcutaneously in mice at the optimal dose of 5 mg/kg/injection", "procedure,_shortened": "(§2)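 Male B6D2F1 (C57BL/6 × DBA/2) mice received 1 × 10^7 M5076 cells sc on day 0. Drug was given ip on days 5, 9, 13 and 17, prepared in water or 0.9% NaCl and given immediately, over a dose range of 0.5–200 mg/kg/injection. Animals were monitored daily. Results are expressed as %T/C (median survival ratio × 100) or as tumor growth delay.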"}, "[6]": {"test_system": "Mus musculus", "test": "Antitumor activity against L1210/0 leukemia cells in mice at the optimal dose of 200 mg/kg/injection (median survival time of [treated mice/control mice])", "procedure,_shortened": "as §1"}, "[7]": {"test_system": "Mus musculus", "test": "Antitumor activity against L1210/0 leukemia cells in mice at the optimal dose of 100 mg/kg/injection (median survival time of [treated mice/control mice])", "procedure,_shortened": "as §1"}, "[8]": {"test_system": "Mus musculus", "test": "Antitumor activity against L1210/cisplatin leukemia cells in mice at the optimal dose of 50 mg/kg/injection (median survival time of [treated mice/control mice])", "procedure,_shortened": "as §1"}, "[9]": {"test_system": "Mus musculus", "test": "Antitumor activity against M5076 reticulosarcoma grown subcutaneously in mice at the optimal dose of 100 mg/kg/injection", "procedure,_shortened": "as §2"}, "[10]": {"test_system": "Mus musculus", "test": "Antitumor activity against L1210/cisplatin leukemia cells in mice at the optimal dose of 200 mg/kg/injection (median survival time of [treated mice/control mice])", "procedure,_shortened": "as §1"}, "[11]": {"test_system": "Mus musculus", "test": "Antitumor activity against M5076 reticulosarcoma grown subcutaneously in mice at the optimal dose of 200 mg/kg/injection", "procedure,_shortened": "as §2"}, "[12]": {"test_system": "Mus musculus", "test": "Antitumor activity against L1210/0 leukemia cells in mice at the optimal dose of 50 mg/kg/injection (median survival time of [treated mice/control mice])", "procedure,_shortened": "as §1"}, "[13]": {"test_system": "Mus musculus", "test": "Antitumor activity against L1210/cisplatin leukemia cells in mice at the optimal dose of 100 mg/kg/injection (median survival time of [treated mice/control mice])", "procedure,_shortened": "as §1"}, "[14]": {"test_system": "Mus musculus", "test": "Antitumor activity against L1210/0 leukemia cells in mice at the optimal dose of 25 mg/kg/injection (median survival time of [treated mice/control mice])", "procedure,_shortened": "as §1"}, "[15]": {"test_system": "Mus musculus", "test": "Antitumor activity against L1210/cisplatin leukemia cells in mice at the optimal dose of 25 mg/kg/injection (median survival time of [treated mice/control mice])", "procedure,_shortened": "as §1"}},
  "data": [
    {"substance": "CARBOPLATIN", "values": [
      {"measurement": "T/C", "setting": "[1]", "result": 147, "unit": "%"},
      {"measurement": "T/C", "setting": "[2]", "result": 111, "unit": "%"}
    ]},
    {"substance": "CISPLATIN", "values": [
      {"measurement": "T/C", "setting": "[3]", "result": 300, "unit": "%"},
      {"measurement": "T/C", "setting": "[4]", "result": 100, "unit": "%"},
      {"measurement": "Tumor growth delay", "setting": "[5]", "result": 16.3, "unit": "days"}
    ]},
    {"substance": "Platinum IV (cis-1,2-diaminecyclohexyl)-trans-(acetate)2 (1,1-cyclobutanedicarboxylate)", "values": [
      {"measurement": "T/C", "setting": "[6]", "result": 112, "unit": "%"}
    ]},
    {"substance": "Platinum IV (cis-1,2-diaminecyclohexyl)-trans-(acetate)2 (malonate)", "values": [
      {"measurement": "T/C", "setting": "[6]", "result": 206, "unit": "%"}
    ]},
    {"substance": "Platinum IV (cis-1,2-diaminecyclohexyl)-trans-(acetate)2 (oxalate)", "values": [
      {"measurement": "T/C", "setting": "[7]", "result": 159, "unit": "%"}
    ]},
    {"substance": "Platinum IV (trans-(1R,2R)-diaminecyclohexyl) (acetate)4", "values": [
      {"measurement": "T/C", "setting": "[6]", "result": 206, "unit": "%"}
    ]},
    {"substance": "Platinum IV (trans-(1R,2R)-diaminecyclohexyl)-trans-(acetate)2", "values": [
      {"measurement": "T/C", "setting": "[7]", "result": 265, "unit": "%"},
      {"measurement": "T/C", "setting": "[8]", "result": 144, "unit": "%"},
      {"measurement": "Tumor growth delay", "setting": "[9]", "result": 19.5, "unit": "days"}
    ]},
    {"substance": "Platinum IV (trans-(1R,2R)-diaminecyclohexyl)-trans-(acetate)2 (1,1-cyclobutanedicarboxylate)", "values": [
      {"measurement": "T/C", "setting": "[6]", "result": 112, "unit": "%"},
      {"measurement": "T/C", "setting": "[10]", "result": 100, "unit": "%"},
      {"measurement": "Tumor growth delay", "setting": "[11]", "result": 15.8, "unit": "days"}
    ]},
    {"substance": "Platinum IV (trans-(1R,2R)-diaminecyclohexyl)-trans-(acetate)2 (cyclobutanecarboxylate)2", "values": [
      {"measurement": "T/C", "setting": "[7]", "result": 206, "unit": "%"},
      {"measurement": "T/C", "setting": "[8]", "result": 157, "unit": "%"}
    ]},
    {"substance": "Platinum IV (trans-(1R,2R)-diaminecyclohexyl)-trans-(acetate)2 (methylmalonate)", "values": [
      {"measurement": "T/C", "setting": "[6]", "result": 147, "unit": "%"},
      {"measurement": "T/C", "setting": "[10]", "result": 93, "unit": "%"},
      {"measurement": "Tumor growth delay", "setting": "[11]", "result": 21.3, "unit": "days"}
    ]},
    {"substance": "Platinum IV (trans-(1R,2R)-diaminecyclohexyl)-trans-(acetate)2 (oxalate)", "values": [
      {"measurement": "T/C", "setting": "[12]", "result": 171, "unit": "%"}
    ]},
    {"substance": "Platinum IV (trans-(1R,2R)-diaminecyclohexyl)-trans-(trifluoroacetate)2 (1,1-cyclobutanedicarboxylate)", "values": [
      {"measurement": "T/C", "setting": "[6]", "result": 253, "unit": "%"},
      {"measurement": "T/C", "setting": "[13]", "result": 205, "unit": "%"}
    ]},
    {"substance": "Platinum IV (trans-(1R,2R)-diaminecyclohexyl)-trans-(trifluoroacetate)2 (acetate)4", "values": [
      {"measurement": "T/C", "setting": "[14]", "result": 218, "unit": "%"},
      {"measurement": "T/C", "setting": "[15]", "result": 148, "unit": "%"}
    ]},
    {"substance": "Platinum IV (trans-(1R,2R)-diaminecyclohexyl)-trans-(trifluoroacetate)2 (oxalate)", "values": [
      {"measurement": "T/C", "setting": "[12]", "result": "> 700", "unit": "%"},
      {"measurement": "T/C", "setting": "[8]", "result": 176, "unit": "%"}
    ]},
    {"substance": "Platinum IV (trans-(1S,2S)-diaminecyclohexyl) (acetate)4", "values": [
      {"measurement": "T/C", "setting": "[6]", "result": 194, "unit": "%"}
    ]},
    {"substance": "Platinum IV (trans-(1S,2S)-diaminecyclohexyl)-trans-(acetate)2 (cyclobutanecarboxylate)2", "values": [
      {"measurement": "T/C", "setting": "[12]", "result": 182, "unit": "%"}
    ]},
    {"substance": "Platinum IV (trans-(1S,2S)-diaminecyclohexyl)-trans-(acetate)2 (oxalate)", "values": [
      {"measurement": "T/C", "setting": "[12]", "result": 135, "unit": "%"}
    ]},
    {"substance": "[Pt(O2CCH3)4(dach)]dach", "values": [
      {"measurement": "T/C", "setting": "[6]", "result": 182, "unit": "%"}
    ]}
  ]
}
